# Results taken from article PMC9069315 (Acta Pharmaceutica Sinica. B, 2021).
# Positions count from the first letter of the chain named. “And” between values parts separate entries of the source, which are not always exact repeats. Identical values can stand only once.
# Columns and labels:
# [1] = molecular target: T1, σ2 receptors (Mus musculus, UniProt Q8VD00); assay: Blocking experiments in male ICR mice; assay type: in vivo; conditions: 30 min p.i.
# T1 sequence (Q8VD00 1-176): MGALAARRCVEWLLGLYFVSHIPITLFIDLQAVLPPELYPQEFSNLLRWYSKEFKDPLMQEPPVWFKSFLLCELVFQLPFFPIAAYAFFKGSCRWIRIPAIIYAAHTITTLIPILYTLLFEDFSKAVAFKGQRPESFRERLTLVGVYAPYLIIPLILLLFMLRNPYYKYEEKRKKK
# In short: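 Male ICR mice (20 ± 2 g, 4–5 weeks) were pre-dosed 5 min before about 280 kBq of radiotracer, with either unlabeled compound (0.1 mL, 3 μmol/kg) or CM398 (0.1 mL; 3, 5, 10 or 20 μmol/kg). Tissues were taken at 30 min p.i. Brain uptake (% ID/g) and brain-to-blood ratio were compared with unblocked controls.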
# [2] = Biodistribution in male ICR mice; assay type: in vivo, mouse; conditions: i.v.
# In short: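 Male ICR mice (20 ± 2 g, 4–5 weeks) received the radiotracer, and tissues were sampled at the listed times after injection. Uptake is given as percentage of injected dose per gram of tissue (% ID/g), as means ± SD, n = 5.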
# [3] = molecular target: T2, σ2 receptor (Rattus norvegicus, UniProt Q5U3Y7); assay: Micro-PET/CT imaging in Sprague-Dawley rats; assay type: in vivo; conditions: SD rats, CM398 10 μmol/kg 5 min before tracer, after 30 min
# T2 sequence (Q5U3Y7 1-176): T1 sequence (Q8VD00 1-176) with L4V, A5T, L26M, V33L, L71F, A105V, L118I, V127I, S136N, Y169F
# In short: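 Male SD rats (200 ± 10 g, 6–7 weeks) were injected intravenously with radiotracer, and a dynamic 120-min micro-PET/CT scan followed. Scans were run at baseline or with CM398 (10 μmol/kg) blocking. Whole-brain and regional time–activity curves were expressed as SUV, n = 3 per condition for whole brain; images were summed over 30–45 min.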
# [4] = molecular target: P-glycoprotein (P-gp) (Mus musculus, UniProt P21447); assay: Effect of P-gp on brain uptake; assay type: in vivo; conditions: male ICR mice
# P-glycoprotein (P-gp), sequence (P21447 whole entry): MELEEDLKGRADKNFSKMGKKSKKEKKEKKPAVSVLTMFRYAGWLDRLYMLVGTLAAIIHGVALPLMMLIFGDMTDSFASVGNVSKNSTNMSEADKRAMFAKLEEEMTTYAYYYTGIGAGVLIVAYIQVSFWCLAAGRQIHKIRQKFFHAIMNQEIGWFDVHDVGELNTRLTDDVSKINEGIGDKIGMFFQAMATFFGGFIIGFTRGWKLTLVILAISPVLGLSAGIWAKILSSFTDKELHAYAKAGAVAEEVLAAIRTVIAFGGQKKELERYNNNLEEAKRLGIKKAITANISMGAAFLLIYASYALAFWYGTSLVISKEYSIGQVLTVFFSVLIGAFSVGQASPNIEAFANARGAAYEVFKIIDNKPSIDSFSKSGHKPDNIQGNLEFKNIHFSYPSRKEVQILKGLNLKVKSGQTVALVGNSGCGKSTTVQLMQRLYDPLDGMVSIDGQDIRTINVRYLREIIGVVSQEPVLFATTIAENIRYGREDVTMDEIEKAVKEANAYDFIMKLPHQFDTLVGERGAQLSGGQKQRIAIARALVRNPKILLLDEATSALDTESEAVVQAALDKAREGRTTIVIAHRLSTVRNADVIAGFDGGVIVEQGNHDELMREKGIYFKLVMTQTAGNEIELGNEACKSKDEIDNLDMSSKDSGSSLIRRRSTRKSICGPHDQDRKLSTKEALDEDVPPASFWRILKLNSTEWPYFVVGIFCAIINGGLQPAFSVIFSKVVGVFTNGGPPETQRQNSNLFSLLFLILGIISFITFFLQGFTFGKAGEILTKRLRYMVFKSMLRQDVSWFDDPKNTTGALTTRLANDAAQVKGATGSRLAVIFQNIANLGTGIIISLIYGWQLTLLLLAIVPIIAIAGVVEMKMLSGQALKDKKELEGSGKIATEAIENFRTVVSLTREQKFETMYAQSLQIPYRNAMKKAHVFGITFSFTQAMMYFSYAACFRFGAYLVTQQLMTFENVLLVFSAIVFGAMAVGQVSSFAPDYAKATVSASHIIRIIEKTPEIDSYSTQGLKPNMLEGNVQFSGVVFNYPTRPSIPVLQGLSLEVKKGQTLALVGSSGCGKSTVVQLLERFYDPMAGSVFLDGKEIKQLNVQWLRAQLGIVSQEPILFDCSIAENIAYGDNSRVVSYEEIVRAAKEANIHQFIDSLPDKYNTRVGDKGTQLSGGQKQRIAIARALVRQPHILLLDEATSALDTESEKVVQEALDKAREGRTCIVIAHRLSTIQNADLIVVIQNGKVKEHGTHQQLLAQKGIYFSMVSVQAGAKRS
# In short: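 Male ICR mice (20 ± 2 g, 4–5 weeks) were given the P-gp inhibitor cyclosporine A 60 min before the radioligand. Radioactivity in brain and blood was measured and the brain-to-blood ratio derived, n = 5–8 per group, means ± SD. Groups were compared by independent two-tailed Student's t test.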
# [5] = molecular target: T1, σ2 receptors; assay: Ex vivo autoradiography in mouse brain; conditions: baseline, 30 min p.i., male ICR mice
# [6] = In vivo metabolic stability in ICR mice; design: species or system mouse; conditions: 30 min after injection, radio-HPLC
# In short: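 ICR mice were injected with radiotracer (0.2 mL, 33.3 MBq). Brain and pancreas were dissected at 30 min, processed, and analysed by radio-HPLC for the intact-tracer fraction versus radioactive metabolites.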
# [7] = In vitro stability in saline and mouse serum; assay type: in vitro ADME; conditions: 2 h
# [8] = molecular target: T2, σ2 receptor; conditions: cited from earlier work
# [9] = CM398 5 μmol/kg 5 min before tracer
# [10] = unlabeled compound 3 μmol/kg 5 min before tracer
# [11] = cyclosporine A 60 min before tracer, 2 min p.i., P < 0.05
smiles,measurement,setting,value
"COc1cc2c(cc1OC)CN(CCCCn1ccc3c(OCC[18F])cccc31)C2 [[^18F]9, 1-(4-(5,6-dimethoxyisoindolin-2-yl)butyl)-4-(2-[^18F]fluoroethoxy)-1H-indole]","Blocking effect of CM398 (5 μmol/kg), Brain",[1]; [9],39%
same,"Blocking effect of CM398 (5 μmol/kg), Brain/Blood",[1]; [9],75%
same,"Self-blocking effect, Brain",[1]; [10],58%
same,"Self-blocking effect, Brain/Blood",[1]; [10],90%
same,Blood uptake,[2]; 2 min p.i.,2.39 ± 0.36 % ID/g
same,Bone uptake,[2]; 2 min p.i.,2.59 ± 0.66 % ID/g
same,Brain uptake,[2]; 2 min p.i.,4.44 ± 0.59 % ID/g
same,Brain/Blood ratio,[2]; 2 min p.i.,1.87 ± 0.13
same,Heart uptake,[2]; 2 min p.i.,21.57 ± 1.58 % ID/g
same,Kidney uptake,[2]; 2 min p.i.,18.89 ± 2.48 % ID/g
same,Liver uptake,[2]; 2 min p.i.,3.24 ± 0.67 % ID/g
same,Lung uptake,[2]; 2 min p.i.,108.47 ± 20.11 % ID/g
same,Muscle uptake,[2]; 2 min p.i.,4.38 ± 0.99 % ID/g
same,Pancreas uptake,[2]; 2 min p.i.,8.74 ± 0.29 % ID/g
same,Small intestine uptake,[2]; 2 min p.i.,6.21 ± 0.81 % ID/organ
same,Spleen uptake,[2]; 2 min p.i.,5.01 ± 1.80 % ID/g
same,Stomach uptake,[2]; 2 min p.i.,1.21 ± 0.14 % ID/organ
same,Blood uptake,[2]; 15 min p.i.,0.70 ± 0.08 % ID/g
same,Bone uptake,[2]; 15 min p.i.,3.02 ± 0.45 % ID/g
same,Brain uptake,[2]; 15 min p.i.,4.95 ± 0.36 % ID/g
same,Brain/Blood ratio,[2]; 15 min p.i.,7.2 and 7.21 ± 1.36
same,Heart uptake,[2]; 15 min p.i.,11.23 ± 0.91 % ID/g
same,Kidney uptake,[2]; 15 min p.i.,18.40 ± 2.45 % ID/g
same,Liver uptake,[2]; 15 min p.i.,6.13 ± 0.94 % ID/g
same,Lung uptake,[2]; 15 min p.i.,36.37 ± 6.47 % ID/g
same,Muscle uptake,[2]; 15 min p.i.,3.74 ± 0.33 % ID/g
same,Pancreas uptake,[2]; 15 min p.i.,12.75 ± 2.12 % ID/g
same,Small intestine uptake,[2]; 15 min p.i.,7.27 ± 0.88 % ID/organ
same,Spleen uptake,[2]; 15 min p.i.,7.51 ± 1.17 % ID/g
same,Stomach uptake,[2]; 15 min p.i.,1.52 ± 0.19 % ID/organ
same,Blood uptake,[2]; 30 min p.i.,0.48 ± 0.08 % ID/g
same,Bone uptake,[2]; 30 min p.i.,4.50 ± 0.38 % ID/g
same,Brain uptake,[2]; 30 min p.i.,5.04 ± 0.67 % ID/g
same,Brain/Blood ratio,[2]; 30 min p.i.,10.6 and 10.57 ± 1.86 and 10.57
same,Heart uptake,[2]; 30 min p.i.,7.55 ± 1.30 % ID/g
same,Kidney uptake,[2]; 30 min p.i.,20.61 ± 1.80 % ID/g
same,Liver uptake,[2]; 30 min p.i.,8.69 ± 0.44 % ID/g
same,Lung uptake,[2]; 30 min p.i.,17.93 ± 2.42 % ID/g
same,Muscle uptake,[2]; 30 min p.i.,3.90 ± 0.23 % ID/g
same,Pancreas uptake,[2]; 30 min p.i.,18.93 ± 2.95 % ID/g
same,Small intestine uptake,[2]; 30 min p.i.,10.80 ± 0.36 % ID/organ
same,Spleen uptake,[2]; 30 min p.i.,9.93 ± 1.43 % ID/g
same,Stomach uptake,[2]; 30 min p.i.,1.54 ± 0.20 % ID/organ
same,Blood uptake,[2]; 60 min p.i.,0.42 ± 0.05 % ID/g
same,Bone uptake,[2]; 60 min p.i.,4.64 ± 1.57 % ID/g
same,Brain uptake,[2]; 60 min p.i.,4.43 ± 0.39 % ID/g
same,Brain/Blood ratio,[2]; 60 min p.i.,10.6 and 10.56 ± 0.83
same,Heart uptake,[2]; 60 min p.i.,3.49 ± 0.62 % ID/g
same,Kidney uptake,[2]; 60 min p.i.,17.40 ± 3.97 % ID/g
same,Liver uptake,[2]; 60 min p.i.,10.97 ± 0.95 % ID/g
same,Lung uptake,[2]; 60 min p.i.,9.95 ± 1.62 % ID/g
same,Muscle uptake,[2]; 60 min p.i.,3.01 ± 0.51 % ID/g
same,Pancreas uptake,[2]; 60 min p.i.,22.66 ± 3.36 % ID/g
same,Small intestine uptake,[2]; 60 min p.i.,10.73 ± 1.27 % ID/organ
same,Spleen uptake,[2]; 60 min p.i.,11.35 ± 2.85 % ID/g
same,Stomach uptake,[2]; 60 min p.i.,1.39 ± 0.27 % ID/organ
same,Blood uptake,[2]; 120 min p.i.,0.42 ± 0.03 % ID/g
same,Bone uptake,[2]; 120 min p.i.,5.57 ± 0.53 % ID/g
same,Brain uptake,[2]; 120 min p.i.,3.41 ± 0.13 % ID/g
same,Brain/Blood ratio,[2]; 120 min p.i.,8.11 ± 0.37
same,Heart uptake,[2]; 120 min p.i.,2.76 ± 0.41 % ID/g
same,Kidney uptake,[2]; 120 min p.i.,12.36 ± 0.81 % ID/g
same,Liver uptake,[2]; 120 min p.i.,11.9 ± 1.52 % ID/g
same,Lung uptake,[2]; 120 min p.i.,7.53 ± 1.07 % ID/g
same,Muscle uptake,[2]; 120 min p.i.,3.01 ± 0.27 % ID/g
same,Pancreas uptake,[2]; 120 min p.i.,24.21 ± 1.57 % ID/g
same,Small intestine uptake,[2]; 120 min p.i.,10.88 ± 0.38 % ID/organ
same,Spleen uptake,[2]; 120 min p.i.,10.51 ± 0.37 % ID/g
same,Stomach uptake,[2]; 120 min p.i.,1.22 ± 0.13 % ID/organ
same,Reduction of radiotracer accumulation in the whole-brain (micro-PET),[3],> 60%
same,P-gp substrate,"[4]; cyclosporine A 50 mg/kg 60 min before tracer, 50 mg/kg",moderate P-gp substrates and moderate P-gp substrate and Yes
same,Increase in brain-to-blood ratio with cyclosporine A,[4]; [11],35%
same,Increase in initial brain uptake with cyclosporine A,[4]; [11],49%
same,Change in blood uptake with cyclosporine A,"[4]; cyclosporine A 60 min before tracer, 2 min p.i., P > 0.05",slight increase without significance
same,Radioactivity distribution in the mouse brain (ex vivo autoradiography),[5],widely and heterogeneously distributed
same,Parent compound fraction of radioactivity in brain,[6],≥ 95%
same,Parent compound fraction of radioactivity in pancreas,[6]; n = 3,~10%
same,RCP after incubation (in vitro stability),"[7]; mouse serum, 37 °C",> 99%
same,RCP after incubation (in vitro stability),"[7]; saline, ambient temperature",> 99%
same,Ki,[8]; read-out: Ki (σ2),1.79 ± 0.86 nM
same,Ki (σ1)/Ki (σ2),[8]; subtype selectivity,207
